Laboratory results as given in ChEMBL document CHEMBL1145087 (J Med Chem, 2003).

Experiments:
[1] = target: T1, Estrogen receptor (Homo sapiens, UniProt Q92731+P03372); test: Antagonistic efficacy against human estrogen receptor; assay type: functional
In short: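 Cotransfection LUC reporter assay for hER. Antagonist efficacy is the % maximal inhibition of a standard agonist (estradiol is the reference agonist for hER) applied at its EC50.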

[2] = target: T2, Glucocorticoid receptor (Homo sapiens, UniProt P04150); test: Inhibition of Dexamethasone binding to human glucocorticoid receptor expressed in baculovirus […] cells
T2 sequence (P04150 whole entry): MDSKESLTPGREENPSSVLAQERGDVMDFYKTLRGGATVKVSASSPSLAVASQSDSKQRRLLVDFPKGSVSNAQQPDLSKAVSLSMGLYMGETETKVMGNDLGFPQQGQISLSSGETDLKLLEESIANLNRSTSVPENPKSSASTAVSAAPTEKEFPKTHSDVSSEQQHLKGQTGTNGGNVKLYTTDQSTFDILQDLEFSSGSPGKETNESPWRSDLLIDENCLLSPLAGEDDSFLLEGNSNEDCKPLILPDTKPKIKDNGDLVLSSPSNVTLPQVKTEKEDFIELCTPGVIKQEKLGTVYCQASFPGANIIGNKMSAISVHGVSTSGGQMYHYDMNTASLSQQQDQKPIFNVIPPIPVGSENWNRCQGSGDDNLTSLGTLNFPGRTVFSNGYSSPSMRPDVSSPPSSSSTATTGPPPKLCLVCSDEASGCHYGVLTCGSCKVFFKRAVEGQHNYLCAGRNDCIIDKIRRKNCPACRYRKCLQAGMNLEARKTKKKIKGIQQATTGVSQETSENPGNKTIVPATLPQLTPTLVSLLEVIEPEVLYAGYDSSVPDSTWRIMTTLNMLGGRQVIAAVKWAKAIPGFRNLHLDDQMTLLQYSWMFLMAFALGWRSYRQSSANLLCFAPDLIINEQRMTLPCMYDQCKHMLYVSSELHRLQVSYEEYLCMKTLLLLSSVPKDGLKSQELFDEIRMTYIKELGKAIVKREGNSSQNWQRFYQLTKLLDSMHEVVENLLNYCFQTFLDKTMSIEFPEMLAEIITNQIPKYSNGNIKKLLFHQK

[3] = target: T3, Progesterone receptor (Homo sapiens, UniProt P06401); test: Agonistic activity against human progesterone receptor in CV-1 cells; assay type: functional, cell-based
T3 sequence (P06401 whole entry): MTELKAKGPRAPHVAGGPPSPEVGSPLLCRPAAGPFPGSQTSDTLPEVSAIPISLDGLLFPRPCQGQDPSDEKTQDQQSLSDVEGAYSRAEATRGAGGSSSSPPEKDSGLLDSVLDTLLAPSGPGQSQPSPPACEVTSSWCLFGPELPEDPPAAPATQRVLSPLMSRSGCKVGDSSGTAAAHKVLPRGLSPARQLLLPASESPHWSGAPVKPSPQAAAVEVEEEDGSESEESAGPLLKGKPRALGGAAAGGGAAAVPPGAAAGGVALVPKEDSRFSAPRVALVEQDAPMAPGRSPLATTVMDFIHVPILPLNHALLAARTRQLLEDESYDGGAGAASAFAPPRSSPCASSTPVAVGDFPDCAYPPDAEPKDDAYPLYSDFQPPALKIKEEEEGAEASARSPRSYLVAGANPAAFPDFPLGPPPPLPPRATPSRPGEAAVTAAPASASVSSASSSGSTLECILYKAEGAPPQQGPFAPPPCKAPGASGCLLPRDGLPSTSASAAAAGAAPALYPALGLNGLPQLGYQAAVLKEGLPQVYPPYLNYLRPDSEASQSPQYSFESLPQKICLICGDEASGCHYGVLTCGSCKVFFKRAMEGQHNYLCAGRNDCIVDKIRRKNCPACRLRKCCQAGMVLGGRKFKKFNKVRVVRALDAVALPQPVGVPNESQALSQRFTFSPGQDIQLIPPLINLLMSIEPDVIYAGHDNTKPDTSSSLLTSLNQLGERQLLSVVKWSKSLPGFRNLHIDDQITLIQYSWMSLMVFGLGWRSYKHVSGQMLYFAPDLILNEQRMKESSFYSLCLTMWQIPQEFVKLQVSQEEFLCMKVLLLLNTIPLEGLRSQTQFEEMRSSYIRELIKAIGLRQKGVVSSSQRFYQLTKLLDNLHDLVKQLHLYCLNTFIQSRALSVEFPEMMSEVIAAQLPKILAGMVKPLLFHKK

[4] = target: T3, Progesterone receptor; test: Agonistic activity against human progesterone receptor in T47D breast cancer cells; assay type: functional, cell-based
[5] = target: T4, Progesterone receptor (Homo sapiens) (UniProt P06401); test: Percent agonistic effect towards human progesterone receptor in CV-1 cells; assay type: functional, cell-based
T4 sequence (whole entry): T3 sequence (P06401 whole entry)

[6] = target: T4, Progesterone receptor (Homo sapiens); test: Percent agonistic effect towards human progesterone receptor in T47D breast cancer cells; assay type: functional, cell-based
[7] = target: T3, Progesterone receptor; test: Binding affinity towards human progesterone receptor A isoform using progesterone as radioligand
[8] = species: Homo sapiens; test: Relative potency for human androgen and progesterone receptors
[9] = species: Homo sapiens; test: Relative potency for human estrogen and progesterone receptors
[10] = species: Homo sapiens; test: Relative potency for human glucocorticoid and progesterone receptors
[11] = species: Homo sapiens; test: Relative potency for human mineralocorticoid and progesterone receptors
[12] = target: T5, Androgen receptor (Homo sapiens, UniProt P10275)
T5 sequence (P10275 whole entry): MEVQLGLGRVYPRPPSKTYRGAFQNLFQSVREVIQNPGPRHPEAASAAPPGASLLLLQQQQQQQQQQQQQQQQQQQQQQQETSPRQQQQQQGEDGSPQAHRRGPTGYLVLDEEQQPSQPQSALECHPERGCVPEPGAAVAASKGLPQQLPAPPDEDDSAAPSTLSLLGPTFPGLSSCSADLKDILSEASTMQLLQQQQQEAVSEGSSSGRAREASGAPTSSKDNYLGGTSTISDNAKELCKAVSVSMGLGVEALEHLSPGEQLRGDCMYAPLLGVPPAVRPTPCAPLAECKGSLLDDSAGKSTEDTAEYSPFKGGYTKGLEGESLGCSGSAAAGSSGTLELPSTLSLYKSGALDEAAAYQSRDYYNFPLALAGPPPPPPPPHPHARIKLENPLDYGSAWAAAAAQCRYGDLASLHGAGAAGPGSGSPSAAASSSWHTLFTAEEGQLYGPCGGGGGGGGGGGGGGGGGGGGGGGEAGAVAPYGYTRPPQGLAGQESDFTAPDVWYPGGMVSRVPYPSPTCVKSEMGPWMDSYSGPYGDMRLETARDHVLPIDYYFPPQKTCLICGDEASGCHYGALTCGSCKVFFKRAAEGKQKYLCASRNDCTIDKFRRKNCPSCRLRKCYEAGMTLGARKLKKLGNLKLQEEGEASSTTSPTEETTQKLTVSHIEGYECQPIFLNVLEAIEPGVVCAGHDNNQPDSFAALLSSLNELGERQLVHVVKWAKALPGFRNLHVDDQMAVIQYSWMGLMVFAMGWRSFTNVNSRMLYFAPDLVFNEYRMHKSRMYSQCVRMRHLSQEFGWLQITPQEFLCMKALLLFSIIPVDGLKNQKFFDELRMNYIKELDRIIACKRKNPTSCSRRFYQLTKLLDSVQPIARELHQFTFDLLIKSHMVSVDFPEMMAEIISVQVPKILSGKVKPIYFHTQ

[13] = target: T2, Glucocorticoid receptor
[14] = target: T1, Estrogen receptor
[15] = target: T5, Androgen receptor; test: biochemical

Compound CC1=CC(C)(C)Nc2ccc3c(c21)/C(=C/c1ccco1)Oc1ccc(F)cc1-3 has an Efficacy [1] of 51%, a Ki [2] of 140 nM and an EC50 [3] of 1.7 nM. The EC50 [4] was 21 nM, the Efficacy [5] was 138% and the Efficacy [6] was 64%. It also gave a Ki [7] of 4.7 nM, a Ratio [8] of 152 and a Ratio [9] of 749. For the same compound, the Ratio [10] was 64, the Ratio [11] was > 1000 and the IC50 [12] was 258 nM. The IC50 [13] was 109 nM, the IC50 [14] was 1273 nM and the Ki [15] was > 1000 nM.
